{"source": "ChEMBL document CHEMBL1138789", "about": "“HCV NS5b RNA-dependent RNA polymerase inhibitors: from alpha,gamma-diketoacids to 4,5-dihydroxypyrimidine- or 3-methyl-5-hydroxypyrimidinonecarboxylic acids. Design and synthesis” (J Med Chem, 2004)", "key": {"DNA polymerase I": {"target": "DNA polymerase I (Escherichia coli, UniProt P00582)", "sequence (P00582 whole entry)": "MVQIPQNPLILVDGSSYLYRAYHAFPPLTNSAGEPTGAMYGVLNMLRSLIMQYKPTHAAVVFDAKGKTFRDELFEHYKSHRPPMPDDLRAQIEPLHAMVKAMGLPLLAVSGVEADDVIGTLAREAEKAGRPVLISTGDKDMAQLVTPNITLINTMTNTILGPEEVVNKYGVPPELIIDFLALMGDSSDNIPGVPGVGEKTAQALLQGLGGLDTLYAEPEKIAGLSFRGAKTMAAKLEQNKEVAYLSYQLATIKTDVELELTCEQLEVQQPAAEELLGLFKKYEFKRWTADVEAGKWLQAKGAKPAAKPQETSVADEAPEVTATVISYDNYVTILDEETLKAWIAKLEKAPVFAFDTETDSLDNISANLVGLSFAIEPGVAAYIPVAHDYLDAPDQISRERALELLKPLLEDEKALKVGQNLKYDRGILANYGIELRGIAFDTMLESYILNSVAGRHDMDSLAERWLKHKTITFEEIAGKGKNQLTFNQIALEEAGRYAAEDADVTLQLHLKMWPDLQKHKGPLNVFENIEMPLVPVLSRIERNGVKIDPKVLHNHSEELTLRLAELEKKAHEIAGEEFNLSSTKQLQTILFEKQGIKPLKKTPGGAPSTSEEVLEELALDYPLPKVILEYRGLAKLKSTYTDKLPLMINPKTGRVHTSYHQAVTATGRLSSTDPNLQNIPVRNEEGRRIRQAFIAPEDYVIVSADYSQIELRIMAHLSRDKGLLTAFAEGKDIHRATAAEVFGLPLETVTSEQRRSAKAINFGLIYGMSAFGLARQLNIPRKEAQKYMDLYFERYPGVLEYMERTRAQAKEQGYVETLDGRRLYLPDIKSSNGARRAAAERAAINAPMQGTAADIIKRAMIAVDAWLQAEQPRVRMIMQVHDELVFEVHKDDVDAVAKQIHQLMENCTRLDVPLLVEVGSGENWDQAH", "test": "Inhibitory concentration required to inhibit Klenow DNA-dependent DNA polymerase"}, "Rattus norvegicus [1]": {"organism": "Rattus norvegicus", "test": "Concentration required for irreversible binding to rat liver microsomes in presence of NADPH without GSH", "format": "functional", "method_in_brief": "(§1)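 A tritium-labelled inhibitor was incubated with rat liver microsomes in the presence of NADPH for 4 h. Irreversible covalent binding was read as residual radioactivity bound to microsomal protein, expressed as pmol/mg protein.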"}, "[2]": {"target": "Human immunodeficiency virus type 1 integrase (Human immunodeficiency virus 1, UniProt Q7ZJM1)", "sequence (Q7ZJM1 whole entry)": "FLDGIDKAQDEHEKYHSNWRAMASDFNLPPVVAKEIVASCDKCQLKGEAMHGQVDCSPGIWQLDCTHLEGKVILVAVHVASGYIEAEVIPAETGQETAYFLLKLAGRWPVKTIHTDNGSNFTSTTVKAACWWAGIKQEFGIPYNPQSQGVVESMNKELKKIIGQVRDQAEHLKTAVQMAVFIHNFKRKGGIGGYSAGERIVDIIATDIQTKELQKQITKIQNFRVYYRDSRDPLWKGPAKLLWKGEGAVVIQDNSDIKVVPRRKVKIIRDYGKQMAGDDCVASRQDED", "test": "Inhibitory concentration required to inhibit HIV-integrase is determined"}, "[3]": {"target": "Human immunodeficiency virus type 1 reverse transcriptase (Human immunodeficiency virus 1, UniProt Q72547)", "test": "Inhibitory concentration required to inhibit HIV-RT is determined"}, "Rattus norvegicus [4]": {"organism": "Rattus norvegicus", "test": "Concentration required for irreversible binding to rat liver microsomes in presence of NADPH with GSH", "format": "functional", "method_in_brief": "as §1"}, "[5]": {"target": "T1, RNA-directed RNA polymerase (Hepacivirus hominis, UniProt O39930)", "T1 sequence (O39930 whole entry)": "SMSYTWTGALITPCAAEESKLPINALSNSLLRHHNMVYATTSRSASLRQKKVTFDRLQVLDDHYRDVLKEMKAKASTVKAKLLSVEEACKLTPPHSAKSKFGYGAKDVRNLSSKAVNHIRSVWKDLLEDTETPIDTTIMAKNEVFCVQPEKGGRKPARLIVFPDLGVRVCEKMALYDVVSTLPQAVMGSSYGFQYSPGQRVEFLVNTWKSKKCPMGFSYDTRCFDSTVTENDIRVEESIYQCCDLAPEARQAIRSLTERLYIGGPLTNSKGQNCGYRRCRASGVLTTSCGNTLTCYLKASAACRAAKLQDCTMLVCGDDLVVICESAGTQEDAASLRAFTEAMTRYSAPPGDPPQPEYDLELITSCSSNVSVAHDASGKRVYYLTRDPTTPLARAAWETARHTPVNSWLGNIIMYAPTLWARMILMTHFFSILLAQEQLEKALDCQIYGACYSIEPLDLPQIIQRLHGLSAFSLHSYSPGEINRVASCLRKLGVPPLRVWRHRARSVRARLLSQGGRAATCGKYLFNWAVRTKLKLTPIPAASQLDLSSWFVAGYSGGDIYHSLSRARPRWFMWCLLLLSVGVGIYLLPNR", "test": "Inhibitory concentration required to inhibit HCV RNA dependent RNA polymerase Nonstructural protein 5B in the presence of Mn2+ is determined"}, "[6]": {"target": "T1, RNA-directed RNA polymerase", "test": "Inhibitory concentration required to inhibit HCV RNA dependent RNA polymerase Nonstructural protein 5B in the presence of Mg2+ is determined"}}}
{"compound": "O=C(O)c1nc(-c2ccccc2)nc(O)c1O", "values": [{"measurement": "IC50", "setting": "DNA polymerase I", "value": "> 100", "unit": "µM"}, {"measurement": "Activity", "setting": "Rattus norvegicus [1]", "value": "< 2", "unit": "pmol/mg"}, {"measurement": "IC50", "setting": "[2]", "value": "> 50", "unit": "µM"}, {"measurement": "IC50", "setting": "[3]", "value": "> 100", "unit": "µM"}, {"measurement": "Activity", "setting": "Rattus norvegicus [4]", "value": "< 2", "unit": "pmol/mg"}, {"measurement": "IC50", "setting": "[5]", "value": 2.3, "unit": "µM"}]}
{"compound": "O=c1[nH]c(-c2cccc(O)c2)ncc1O", "values": [{"measurement": "IC50", "setting": "[6]", "value": "> 50", "unit": "µM"}, {"measurement": "IC50", "setting": "[5]", "value": "> 50", "unit": "µM"}]}
{"compound": "O=C(O)C(=O)/C=C(\\O)c1ccccc1", "values": [{"measurement": "Activity", "setting": "Rattus norvegicus [1]", "value": "> 400", "unit": "pmol/mg"}, {"measurement": "Activity", "setting": "Rattus norvegicus [4]", "value": "> 400", "unit": "pmol/mg"}]}
{"compound": "O=C(O)c1nc(-c2cccc(OCc3ccccc3)c2)[nH]c(=O)c1O", "values": [{"measurement": "IC50", "setting": "DNA polymerase I", "value": "> 100", "unit": "µM"}, {"measurement": "IC50", "setting": "[6]", "value": 15, "unit": "µM"}, {"measurement": "IC50", "setting": "[2]", "value": "> 50", "unit": "µM"}, {"measurement": "IC50", "setting": "[3]", "value": "> 100", "unit": "µM"}, {"measurement": "IC50", "setting": "[5]", "value": 1, "unit": "µM"}]}
{"compound": "Cn1c(-c2cccc(O)c2)nc(C(=O)O)c(O)c1=O", "values": [{"measurement": "IC50", "setting": "[6]", "value": 6, "unit": "µM"}, {"measurement": "IC50", "setting": "[5]", "value": 1, "unit": "µM"}]}
{"compound": "COc1c(C(=O)O)nc(-c2ccc(Cl)cc2)[nH]c1=O", "values": [{"measurement": "IC50", "setting": "[6]", "value": "> 50", "unit": "µM"}, {"measurement": "IC50", "setting": "[5]", "value": "> 50", "unit": "µM"}]}
{"compound": "O=C(O)c1nc(-c2ccc(Cl)cc2)[nH]c(=O)c1O", "values": [{"measurement": "IC50", "setting": "DNA polymerase I", "value": "> 100", "unit": "µM"}, {"measurement": "IC50", "setting": "[6]", "value": 29, "unit": "µM"}, {"measurement": "IC50", "setting": "[2]", "value": "> 50", "unit": "µM"}, {"measurement": "IC50", "setting": "[3]", "value": 23, "unit": "µM"}, {"measurement": "IC50", "setting": "[5]", "value": 1.4, "unit": "µM"}]}
{"compound": "O=C(O)c1nc(-c2cccc(O)c2)nc(O)c1O", "values": [{"measurement": "IC50", "setting": "DNA polymerase I", "value": "> 100", "unit": "µM"}, {"measurement": "IC50", "setting": "[6]", "value": 5.8, "unit": "µM"}, {"measurement": "IC50", "setting": "[2]", "value": "> 50", "unit": "µM"}, {"measurement": "IC50", "setting": "[3]", "value": "> 100", "unit": "µM"}, {"measurement": "IC50", "setting": "[5]", "value": 0.6, "unit": "µM"}]}
{"compound": "COc1nc(-c2cccc(O)c2)nc(C(=O)O)c1O", "values": [{"measurement": "IC50", "setting": "[6]", "value": "> 50", "unit": "µM"}, {"measurement": "IC50", "setting": "[5]", "value": "> 50", "unit": "µM"}]}
{"compound": "COC(=O)c1nc(-c2ccc(Cl)cc2)[nH]c(=O)c1O", "values": [{"measurement": "IC50", "setting": "[6]", "value": "> 100", "unit": "µM"}, {"measurement": "IC50", "setting": "[5]", "value": 30, "unit": "µM"}]}
